The values below come from ChEMBL document CHEMBL4330057, “Second generation of diazachrysenes: Protection of Ebola virus infected mice and mechanism of action” (Eur J Med Chem, 2019).

Calls of active or inactive are those of the source. The rule behind the calls is not given here. Bounds are passed on as bounds.

One may read the EC90 as the concentration needed for an effect of 90%. A word on the EC50: it is the concentration that produces a half-maximal response. In general, CC50 refers to the concentration giving 50% cytotoxicity.

Series [1] concerns Ebolavirus. Kind of series: Antiviral activity against Ebolavirus H. sapiens-wt/1995/Kikwit-9510621 infected in human HeLa cells assessed as inhibition of viral infection pretreated for 2 hrs followed by viral infection and measured after 48 hrs by EboV GP immunostaining based high content imaging analysis. In kind it is functional, organism-based.
A short description of series [2]: Cytotoxicity against human HeLa cells after 2 hrs by high content imaging analysis. In kind it is cell-based.
Series [3] is described as follows: Selectivity index, ratio of CC50 for human HeLa cells to EC50 for Ebolavirus H. sapiens-wt/1995/Kikwit-9510621 infected in human HeLa cells. In kind it is toxicity, cell-based. The note with it: read-out: Ratio CC50/EC50.
The subject of a further series is Zaire ebolavirus. Kind of series: Antiviral activity against VSV pseudotyped Ebolavirus Mayinga expressing GFP infected in human HeLa cells assessed as inhibition of viral infection at 10 uM pre-incubated for 2 hrs followed by viral infection and measured after 8 hrs by cell mask deep red staining based assay. It is filed as functional, organism-based. To be noted: 1976. Summed up: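 HeLa cells pretreated 2 h with compound, then infected with rVSV-EBOV-GP-GFP (8 h) or VSV-GFP (6 h), and stained with Cell Mask Deep Red. Relative inhibition = 1 minus (% GFP-expressing cells normalised to mock). Mean ± SD of three replicates, representative of three independent experiments.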

Series [4] deals with HeLa. Kind of series: Induction of lysosomotropism in human HeLa cells infected with Ebolavirus assessed as increase in fluorescence intensity of acid compartments at 10 uM for 1 hr by Lysosensor DND189 staining based assay. In kind it is functional, cell-based. Summed up: (§1)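 HeLa cells were pretreated 1 h with compound (Bafilomycin A1 at 0.01 μM as acidification control), then stained with LysoSensor DND 189 for 10 min and washed. Live imaging at Ex/Em 443/505 nm. Fluorescence intensity per area was quantified by image analysis. Eight wells per point, about 3000 cells/well, mean ± SD, three independent experiments.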

For series [5], the system named is HeLa. In words: Induction of lysosomotropism in human HeLa cells infected with Ebolavirus assessed as increase in lysosome concentration in juxtanuclear region at 10 uM for 2 hrs by acridine orange staining based assay. In kind it is functional, cell-based. A digest of the protocol: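 HeLa cells were pretreated with compound for 2 h, then given acridine orange for 30 min and washed. Red AO fluorescence in acidic compartments was imaged, and total intensity and average area were scored by high-content imaging. Eight wells per point, about 3000 cells/well, mean ± SD, representative of three independent experiments.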

In series [6] the target is Cathepsin B (Homo sapiens) (UniProt P07858). Kind of series: Inhibition of cathepsin B activity in human HeLa cells at 10 uM after 12 hrs by magic red substrate based fluorescence assay. In kind it is cell-based. A digest of the protocol: (§2)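 HeLa cells were exposed to compound for 12 h, then given the Magic Red cathepsin B peptide reporter, washed, and imaged at Ex/Em 590/630. Total intensity and average area of red fluorescence were scored by high-content analysis. Eight wells per point, about 3000 cells/well, mean ± SD, three independent experiments.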

The test system of series [7] is Ebolavirus. Kind of series: Antiviral activity against Ebolavirus. In kind it is functional, organism-based. To be noted: Orthoebolavirus.
Series [8] deals with Ebolavirus. Kind of series: Antiviral activity against Ebolavirus infected in mouse assessed as protection against viral infection at 300 mg/kg/day relative to control. It is filed as functional.
For series [9], the system named is HeLa. In words: Induction of lysosomotropism in human HeLa cells infected with Ebolavirus assessed as increase in fluorescence intensity of acid compartments at 0.01 uM for 1 hr by Lysosensor DND189 staining based assay. In kind it is functional, cell-based. Summed up: as §1
The subject of series [10] is HeLa. Kind of series: Induction of lysosomotropism in human HeLa cells infected with Ebolavirus assessed as expansion of acid compartments at 0.01 uM for 2 hrs by acridine orange staining based assay. In kind it is functional, cell-based. A digest of the protocol: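 HeLa cells pretreated 2 h, then acridine orange for 30 min, washed and imaged. Total intensity and average area of acridine orange fluorescence quantified by high-content imaging. Mean ± SD of 8 wells, about 3000 cells each, three independent experiments.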

Series [11] deals with Cathepsin B (Homo sapiens) (UniProt P07858). In words: Inhibition of cathepsin B activity in human HeLa cells at 0.01 uM after 12 hrs by magic red substrate based fluorescence assay. In kind it is cell-based. Summed up: as §2
Series [12] has as its system Ebolavirus. Kind of series: Antiviral activity against Ebolavirus infected in mouse assessed as protection against viral infection at 60 mg/kg/day relative to control. In kind it is functional.
Series [13] concerns Ebolavirus. In words: Antiviral activity against Ebolavirus infected in monkey assessed as protection against viral infection at 3.3 mg/kg/day relative to control. It is filed as functional.
Where [14] appears, read: Orthoebolavirus, H. sapiens-wt/1995/Kikwit-9510621, HeLa.
Where [15] appears, read: Orthoebolavirus, H. sapiens-wt/1995/Kikwit-9510621, HeLa, read-out: EC50.

Regarding `c1cc(NCCCCN2CCOCC2)c2nccc(NCCCCN3CCOCC3)c2n1`, in the series with Ebolavirus [1] (setting [14]), the EC90 turned out to be 9.9 µM. In addition, the EC50 with Ebolavirus [1] (setting [15]) worked out at 2.24 µM. Further, the CC50 at 2 h in [2] was more than 25 µM. Moreover, the selectivity ratio in [3] was more than 11.2.
Regarding `CCN(CC)Cc1cc(Nc2ccnc3cc(Cl)ccc23)ccc1O`, the outcome in the series with Zaire ebolavirus and in the series with HeLa [5] was Active. Besides, the result in the series with HeLa [4] was inactive. Also, in series [6], the inhibition result is “inactive”.
Regarding `Nc1ncnc2c(C[C@@H]3N[C@H](CO)[C@@H](O)[C@H]3O)c[nH]c12`, the EC50 with Ebolavirus [7] lay in the range of 3.4 to 11.8 µM. The Activity with Ebolavirus [8] was 100%.
Take `CO/C1=C\C(C)=C\[C@@H](C)[C@@H](O)[C@@H](C)C/C(C)=C/C=C/[C@H](OC)[C@@H]([C@@H](C)[C@@H](O)[C@H](C)[C@@]2(O)C[C@@H](O)[C@H](C)[C@@H](C(C)C)O2)OC1=O`: the outcome in the series on HeLa [9] was Active. In the series on HeLa [10], the outcome was inactive. Besides, in [11], the inhibition result was “Active”.
As for `OC(CNc1ccnc2c(NCC(O)CN3CCOCC3)ccnc12)CN1CCOCC1` (stereo not drawn), the EC50 entry in the series on Ebolavirus [1] is “Not Active”.
Take `CCN(CC)CCCC(C)Nc1ccnc2cccnc12` (stereo not drawn): the concentration giving a half-maximal response (EC50) in the series with Ebolavirus [1] (setting [15]) stood at 10 µM.
With `CCN(CC)CCCNc1ccnc2cccnc12`, the EC50 in the series on Ebolavirus [1] (setting [15]) amounted to 10 µM.
In the series on Ebolavirus [7], `CN(C)CCOc1ccc(/C(=C(/CCCl)c2ccccc2)c2ccccc2)cc1` [TOREMIFENE] gave an EC50 of 0.97 to 1.73 µM. Also, in the series on Ebolavirus [12], the Activity is listed as 50%.
With `Clc1ccc2c(NCCCCNc3ccnc4cccnc34)ccnc2c1`, the EC90 in the series on Ebolavirus [1] (setting [14]) was determined as 13 µM. The EC50 in the series with Ebolavirus [1] (setting [15]) was found to be 2.87 µM. For the same molecule, in series [2], the CC50 at 2 h is more than 25 µM. The selectivity ratio in [3] is more than 8.7.
Regarding `CN(C)CCOCCNc1ccnc2c1ccc1c2ccc2c(NCCOCCN(C)C)ccnc21`, the EC90 with Ebolavirus [1] (setting [14]) came to 6.74 µM. Besides, the EC50 with Ebolavirus [1] (setting [15]) came to 3.53 µM. For the same molecule, the CC50 at 2 h in [2] was 7 µM. In addition, in series [3], the selectivity ratio amounted to 2.
Regarding `OC(CNc1ccnc2c1ccc1c2ccc2c(NCCN3CCOCC3)ccnc21)CN1CCOCC1` (stereo not drawn), in the series on Ebolavirus [1] (setting [14]), the EC90 came out at 3.5 µM. For the same molecule, in the series on Ebolavirus [1] (setting [15]), the EC50 worked out at 0.6 µM. In series [2], the CC50 at 2 h was more than 10 µM. Moreover, the selectivity ratio in [3] was more than 16.7.
As to `c1cnc2c(NCCCN3CCOCC3)ccnc2c1`, the EC50 result in the series with Ebolavirus [1] is reported as “Not Active”.
The molecule `CCC(CC)COC(=O)[C@H](C)N[P@](=O)(OC[C@H]1O[C@@](C#N)(c2ccc3c(N)ncnn23)[C@H](O)[C@@H]1O)Oc1ccccc1` gave an EC50 in the series on Ebolavirus [7] of 0.06 to 0.14 µM. Also, the Activity with Ebolavirus [13] is 100%.
